This note sets out measurements from publication PMC6690761 (Bioorganic & medicinal chemistry letters, 2019).

Structures are written as SMILES.

For this assay, the target named is T1, murine PDS (Mus musculus, UniProt Q9R155).
T1 sequence (Q9R155 1-780): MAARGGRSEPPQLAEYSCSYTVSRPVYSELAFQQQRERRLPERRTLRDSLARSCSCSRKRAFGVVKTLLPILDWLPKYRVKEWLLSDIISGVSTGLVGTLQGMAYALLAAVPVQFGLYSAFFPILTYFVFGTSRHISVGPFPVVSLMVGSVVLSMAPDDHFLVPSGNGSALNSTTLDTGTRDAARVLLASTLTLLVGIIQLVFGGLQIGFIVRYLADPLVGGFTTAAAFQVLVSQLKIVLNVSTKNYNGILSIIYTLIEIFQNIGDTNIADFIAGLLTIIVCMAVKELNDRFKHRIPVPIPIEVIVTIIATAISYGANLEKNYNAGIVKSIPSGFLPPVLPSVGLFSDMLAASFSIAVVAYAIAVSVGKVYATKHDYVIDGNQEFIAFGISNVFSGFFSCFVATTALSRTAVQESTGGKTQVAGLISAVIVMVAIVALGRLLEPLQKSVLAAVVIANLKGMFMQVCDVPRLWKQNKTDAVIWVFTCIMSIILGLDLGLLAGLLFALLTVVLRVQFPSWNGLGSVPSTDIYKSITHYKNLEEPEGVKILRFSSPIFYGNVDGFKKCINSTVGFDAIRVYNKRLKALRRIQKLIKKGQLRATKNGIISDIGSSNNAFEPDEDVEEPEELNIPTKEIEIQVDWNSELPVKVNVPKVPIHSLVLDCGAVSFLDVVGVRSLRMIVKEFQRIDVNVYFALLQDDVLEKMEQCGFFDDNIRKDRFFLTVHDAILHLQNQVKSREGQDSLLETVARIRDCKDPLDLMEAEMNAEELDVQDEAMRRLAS
Put plainly: functional cell-based assay of PDS-mediated Cl-/I- exchange. Conditions: Fischer rat thyroid cells expressing murine PDS. Put shortly: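 Fischer rat thyroid cells stably co-expressing murine pendrin and the halide-sensitive fluorescent protein EYFP-H148Q/I152L/F46L. Pendrin-mediated Cl–/I– exchange is followed through this halide-sensing fluorescent reporter. Inhibition is reported as IC50.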

As to `CCOC(=O)c1nn(C)c2c1CN(C(=O)Nc1ccc(Cl)cc1)CC2` [Compound 20], the “PDS inhibition activity (in words)” value is “minimal PDS inhibition activity”. With `Cn1nc(C(=O)O)c2c1CCN(C(=O)Nc1ccc(Cl)cc1)C2` [Compound 21], the “PDS inhibition activity (in words)” value was “minimal PDS inhibition activity”.
